Laboratory results from ChEMBL document CHEMBL4138235, “Discovery of aliphatic-chain hydroxamates containing indole derivatives with potent class I histone deacetylase inhibitory activities” (Eur J Med Chem, 2018).

Tests used:
[1] = Inhibition of class 1 HDAC in human HeLa nuclear extracts using Boc-Lys(Ac)-AMC as substrate preincubated for 5 mins followed by substrate addition measured after 30 mins by fluorescence assay
[2] = tested on: PC-3; assay: Cytotoxicity against human PC3 cells assessed as growth inhibition after 48 hrs by SRB assay; assay type: functional, cell-based; conditions: PC-3, 48 h
[3] = tested on: A549; assay: Cytotoxicity against human A549 cells assessed as growth inhibition after 48 hrs by SRB assay; assay type: functional, cell-based; conditions: A549, 48 h
[4] = biological target: Histone deacetylase 1 (Homo sapiens, UniProt Q13547); assay: Inhibition of C-terminal FLAG/His-tagged full length recombinant human HDAC1 expressed in baculovirus infected Sf9 insect cells using KI 177 as substrate preincubated for 5 mins followed by substrate addition measured after 30 mins by fluorescence assay
[5] = biological target: T1, Histone deacetylase 2 (Homo sapiens, UniProt Q92769); assay: biochemical; assay type: cell-based, Sf9
[6] = biological target: Histone deacetylase 3/Nuclear receptor corepressor 2 (HDAC3/NCoR2) (Homo sapiens, UniProt O15379); assay: Inhibition of C-terminal His-tagged/N-terminal GST-tagged full length recombinant human HDAC3/NcoR2 expressed in baculovirus infected Sf9 insect cells using KI 177 as substrate preincubated for 5 mins followed by substrate addition measured after 30 mins by fluorescence assay
[7] = biological target: T2, Histone deacetylase 8 (Homo sapiens, UniProt Q9BY41); assay: Inhibition of C-terminal His-tagged recombinant human HDAC8 (1 to 377 residues) expressed in baculovirus infected Sf9 insect cells using Boc-Lys(TFA)-AMC as substrate preincubated for 5 mins followed by substrate addition measured after 30 mins by fluorescence assay
T2 sequence (Q9BY41 whole entry): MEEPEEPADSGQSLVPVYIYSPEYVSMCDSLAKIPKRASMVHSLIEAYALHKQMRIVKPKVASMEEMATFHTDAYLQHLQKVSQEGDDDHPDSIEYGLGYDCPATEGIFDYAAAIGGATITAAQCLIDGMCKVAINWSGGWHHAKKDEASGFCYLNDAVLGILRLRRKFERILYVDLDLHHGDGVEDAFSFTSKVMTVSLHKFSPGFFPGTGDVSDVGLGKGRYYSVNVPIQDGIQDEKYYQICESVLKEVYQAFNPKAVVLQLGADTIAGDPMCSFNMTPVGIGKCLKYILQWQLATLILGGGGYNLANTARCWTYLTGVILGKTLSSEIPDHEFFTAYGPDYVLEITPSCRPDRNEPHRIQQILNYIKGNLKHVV

[8] = biological target: Histone deacetylase 4 (Homo sapiens, UniProt P56524); assay: Inhibition of N-terminal GST/C-terminal His-tagged recombinant human HDAC4 (648 to 1057 residues) expressed in baculovirus infected Sf9 insect cells using Boc-Lys(TFA)-AMC as substrate preincubated for 5 mins followed by substrate addition measured after 30 mins by fluorescence assay
[9] = biological target: Histone deacetylase 5 (Homo sapiens, UniProt Q9UQL6); assay: Inhibition of full length recombinant human HDAC5 preincubated for 5 mins followed by substrate addition measured after 30 mins by fluorescence assay
[10] = biological target: T3, Histone deacetylase 7 (Homo sapiens, UniProt Q8WUI4); assay: Inhibition of N-terminal GST-tagged human HDAC7 expressed in baculovirus infected Sf9 insect cells preincubated for 5 mins followed by substrate addition measured after 30 mins by fluorescence assay
T3 sequence (Q8WUI4 whole entry): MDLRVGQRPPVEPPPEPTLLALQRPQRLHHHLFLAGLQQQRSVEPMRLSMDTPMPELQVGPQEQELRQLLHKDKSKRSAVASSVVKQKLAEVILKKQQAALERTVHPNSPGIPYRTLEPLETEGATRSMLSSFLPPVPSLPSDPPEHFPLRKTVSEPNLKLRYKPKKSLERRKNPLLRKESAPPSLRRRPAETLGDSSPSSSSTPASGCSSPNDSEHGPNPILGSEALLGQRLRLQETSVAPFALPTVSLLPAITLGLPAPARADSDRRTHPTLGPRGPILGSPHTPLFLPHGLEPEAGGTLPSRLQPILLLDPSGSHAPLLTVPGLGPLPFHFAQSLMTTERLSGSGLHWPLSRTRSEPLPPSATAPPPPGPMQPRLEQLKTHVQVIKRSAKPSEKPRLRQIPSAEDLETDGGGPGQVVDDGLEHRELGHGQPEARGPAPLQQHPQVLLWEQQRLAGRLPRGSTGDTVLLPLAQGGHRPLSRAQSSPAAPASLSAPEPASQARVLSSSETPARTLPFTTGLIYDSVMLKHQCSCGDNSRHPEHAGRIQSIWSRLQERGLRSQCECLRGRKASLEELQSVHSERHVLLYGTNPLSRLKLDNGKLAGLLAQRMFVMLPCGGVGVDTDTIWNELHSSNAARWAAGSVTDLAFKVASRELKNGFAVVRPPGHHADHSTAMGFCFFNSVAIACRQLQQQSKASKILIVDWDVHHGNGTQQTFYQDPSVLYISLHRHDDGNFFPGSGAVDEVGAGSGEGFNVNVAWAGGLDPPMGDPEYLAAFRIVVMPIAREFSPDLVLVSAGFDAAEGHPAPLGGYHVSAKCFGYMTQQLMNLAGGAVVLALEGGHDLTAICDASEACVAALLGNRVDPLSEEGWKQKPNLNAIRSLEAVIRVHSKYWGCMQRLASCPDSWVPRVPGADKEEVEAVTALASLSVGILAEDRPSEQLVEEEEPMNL

[11] = biological target: Histone deacetylase 9 (Homo sapiens, UniProt Q9UKV0); assay: Inhibition of C-terminal His-tagged recombinant human HDAC9 expressed in baculovirus infected Sf9 insect cells preincubated for 5 mins followed by substrate addition measured after 30 mins by fluorescence assay
[12] = biological target: T4, Protein deacetylase HDAC6 (Homo sapiens, UniProt Q9UBN7); assay: Inhibition of N-terminal GST-tagged human HDAC6 using Boc-Lys(Ac)-AMC as substrate preincubated for 5 mins followed by substrate addition measured after 30 mins by fluorescence assay
T4 sequence (Q9UBN7 whole entry): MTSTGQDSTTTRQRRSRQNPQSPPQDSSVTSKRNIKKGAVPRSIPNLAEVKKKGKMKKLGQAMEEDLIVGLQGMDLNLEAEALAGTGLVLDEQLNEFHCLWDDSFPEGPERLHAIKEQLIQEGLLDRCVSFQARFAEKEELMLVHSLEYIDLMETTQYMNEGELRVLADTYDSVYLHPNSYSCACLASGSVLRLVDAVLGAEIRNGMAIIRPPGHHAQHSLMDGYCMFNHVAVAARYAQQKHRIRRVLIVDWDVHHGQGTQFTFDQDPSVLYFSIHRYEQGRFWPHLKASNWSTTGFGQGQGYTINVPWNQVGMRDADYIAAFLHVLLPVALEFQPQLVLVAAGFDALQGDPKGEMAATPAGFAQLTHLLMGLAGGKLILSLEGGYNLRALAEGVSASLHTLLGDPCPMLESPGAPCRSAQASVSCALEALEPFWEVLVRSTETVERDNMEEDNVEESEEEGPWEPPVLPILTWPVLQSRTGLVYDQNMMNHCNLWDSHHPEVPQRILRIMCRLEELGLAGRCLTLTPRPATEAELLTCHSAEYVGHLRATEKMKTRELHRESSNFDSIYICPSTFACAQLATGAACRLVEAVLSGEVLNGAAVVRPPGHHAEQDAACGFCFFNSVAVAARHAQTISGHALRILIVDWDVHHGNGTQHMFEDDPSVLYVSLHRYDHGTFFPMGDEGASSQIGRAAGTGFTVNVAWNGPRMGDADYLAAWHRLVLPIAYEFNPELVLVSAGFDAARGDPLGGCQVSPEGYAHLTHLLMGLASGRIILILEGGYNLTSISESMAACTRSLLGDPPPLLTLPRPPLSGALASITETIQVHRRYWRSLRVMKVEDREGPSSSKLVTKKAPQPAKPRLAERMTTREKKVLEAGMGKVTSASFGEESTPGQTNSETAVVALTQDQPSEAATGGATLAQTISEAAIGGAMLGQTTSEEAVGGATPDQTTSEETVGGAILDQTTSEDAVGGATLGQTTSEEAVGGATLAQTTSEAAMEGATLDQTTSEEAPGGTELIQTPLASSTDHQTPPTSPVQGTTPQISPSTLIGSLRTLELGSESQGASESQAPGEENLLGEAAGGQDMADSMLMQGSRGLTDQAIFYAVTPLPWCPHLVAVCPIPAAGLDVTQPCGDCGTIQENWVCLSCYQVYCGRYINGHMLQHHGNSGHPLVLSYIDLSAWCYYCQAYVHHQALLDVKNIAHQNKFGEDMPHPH

[13] = species on record: Homo sapiens; assay: Potency index, ratio of SAHA IC50 to test compound IC50 for class 1 HDAC in human HeLa nuclear extracts
Method in brief: (§1)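 Fluorogenic deacetylase assay in 15 mM Tris-HCl pH 8.1, 0.25 mM EDTA, 250 mM NaCl, 10% glycerol. Enzyme and compound preincubated 5 min at 30 °C. Substrates: Boc-Lys(Ac)-AMC for HeLa extract, Boc-Lys(TFA)-AMC for HDAC8, KI 177 for HDAC1/2. Reaction ran 30 min at 30 °C, then trypsin with SAHA developed it 20 min; read at ex 355/em 460 nm. 0.1% DMSO set as 100% and 2 µM SAHA as 0%; run in triplicate; IC50 ratios relative to SAHA.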

[14] = biological target: T1, Histone deacetylase 2; assay: Potency index, ratio of SAHA IC50 to test compound IC50 for full length recombinant human HDAC2 expressed in baculovirus infected Sf9 insect cells; method in brief: as §1

T1 sequence (Q92769 whole entry): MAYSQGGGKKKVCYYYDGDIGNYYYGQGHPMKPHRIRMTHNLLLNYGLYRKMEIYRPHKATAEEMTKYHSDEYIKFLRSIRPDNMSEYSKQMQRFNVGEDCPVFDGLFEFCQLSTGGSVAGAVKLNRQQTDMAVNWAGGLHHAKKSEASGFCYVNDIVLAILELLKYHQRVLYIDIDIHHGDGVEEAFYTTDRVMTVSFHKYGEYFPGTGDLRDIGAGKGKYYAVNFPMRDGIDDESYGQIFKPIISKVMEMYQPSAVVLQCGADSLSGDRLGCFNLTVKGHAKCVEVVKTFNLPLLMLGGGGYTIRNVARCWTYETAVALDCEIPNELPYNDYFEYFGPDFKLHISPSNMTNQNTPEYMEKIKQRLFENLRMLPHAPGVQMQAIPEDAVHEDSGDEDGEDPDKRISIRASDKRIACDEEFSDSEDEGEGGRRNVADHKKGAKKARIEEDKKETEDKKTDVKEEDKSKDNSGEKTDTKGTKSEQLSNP
Histone deacetylase 4, sequence (P56524 whole entry, the tested form may be a part): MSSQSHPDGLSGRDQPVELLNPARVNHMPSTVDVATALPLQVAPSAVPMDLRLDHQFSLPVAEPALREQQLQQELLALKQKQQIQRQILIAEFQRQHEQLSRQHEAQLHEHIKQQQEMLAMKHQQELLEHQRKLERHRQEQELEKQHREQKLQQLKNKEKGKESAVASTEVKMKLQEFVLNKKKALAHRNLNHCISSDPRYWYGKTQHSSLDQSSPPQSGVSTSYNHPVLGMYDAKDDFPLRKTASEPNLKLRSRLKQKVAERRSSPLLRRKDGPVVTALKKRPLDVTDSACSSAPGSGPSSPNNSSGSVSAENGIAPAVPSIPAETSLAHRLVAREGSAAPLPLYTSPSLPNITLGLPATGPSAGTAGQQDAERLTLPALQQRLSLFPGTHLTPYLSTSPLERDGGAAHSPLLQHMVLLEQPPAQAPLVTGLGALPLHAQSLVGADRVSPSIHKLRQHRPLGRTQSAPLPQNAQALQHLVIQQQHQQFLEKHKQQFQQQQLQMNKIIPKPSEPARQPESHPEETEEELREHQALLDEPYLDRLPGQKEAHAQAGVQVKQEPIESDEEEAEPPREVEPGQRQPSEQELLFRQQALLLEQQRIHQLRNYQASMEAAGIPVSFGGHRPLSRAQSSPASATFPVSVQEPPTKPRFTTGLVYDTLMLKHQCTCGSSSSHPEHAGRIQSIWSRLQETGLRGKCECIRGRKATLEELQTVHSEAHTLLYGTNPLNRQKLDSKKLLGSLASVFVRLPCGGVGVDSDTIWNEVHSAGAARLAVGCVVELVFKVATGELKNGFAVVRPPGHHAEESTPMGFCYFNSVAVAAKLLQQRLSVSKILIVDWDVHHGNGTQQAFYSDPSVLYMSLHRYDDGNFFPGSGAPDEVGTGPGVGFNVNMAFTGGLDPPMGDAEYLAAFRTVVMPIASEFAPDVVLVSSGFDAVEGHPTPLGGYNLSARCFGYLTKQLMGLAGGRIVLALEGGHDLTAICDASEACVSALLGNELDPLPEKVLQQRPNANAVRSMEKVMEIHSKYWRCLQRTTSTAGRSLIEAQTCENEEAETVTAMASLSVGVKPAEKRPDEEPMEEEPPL
Histone deacetylase 5, sequence (Q9UQL6 whole entry): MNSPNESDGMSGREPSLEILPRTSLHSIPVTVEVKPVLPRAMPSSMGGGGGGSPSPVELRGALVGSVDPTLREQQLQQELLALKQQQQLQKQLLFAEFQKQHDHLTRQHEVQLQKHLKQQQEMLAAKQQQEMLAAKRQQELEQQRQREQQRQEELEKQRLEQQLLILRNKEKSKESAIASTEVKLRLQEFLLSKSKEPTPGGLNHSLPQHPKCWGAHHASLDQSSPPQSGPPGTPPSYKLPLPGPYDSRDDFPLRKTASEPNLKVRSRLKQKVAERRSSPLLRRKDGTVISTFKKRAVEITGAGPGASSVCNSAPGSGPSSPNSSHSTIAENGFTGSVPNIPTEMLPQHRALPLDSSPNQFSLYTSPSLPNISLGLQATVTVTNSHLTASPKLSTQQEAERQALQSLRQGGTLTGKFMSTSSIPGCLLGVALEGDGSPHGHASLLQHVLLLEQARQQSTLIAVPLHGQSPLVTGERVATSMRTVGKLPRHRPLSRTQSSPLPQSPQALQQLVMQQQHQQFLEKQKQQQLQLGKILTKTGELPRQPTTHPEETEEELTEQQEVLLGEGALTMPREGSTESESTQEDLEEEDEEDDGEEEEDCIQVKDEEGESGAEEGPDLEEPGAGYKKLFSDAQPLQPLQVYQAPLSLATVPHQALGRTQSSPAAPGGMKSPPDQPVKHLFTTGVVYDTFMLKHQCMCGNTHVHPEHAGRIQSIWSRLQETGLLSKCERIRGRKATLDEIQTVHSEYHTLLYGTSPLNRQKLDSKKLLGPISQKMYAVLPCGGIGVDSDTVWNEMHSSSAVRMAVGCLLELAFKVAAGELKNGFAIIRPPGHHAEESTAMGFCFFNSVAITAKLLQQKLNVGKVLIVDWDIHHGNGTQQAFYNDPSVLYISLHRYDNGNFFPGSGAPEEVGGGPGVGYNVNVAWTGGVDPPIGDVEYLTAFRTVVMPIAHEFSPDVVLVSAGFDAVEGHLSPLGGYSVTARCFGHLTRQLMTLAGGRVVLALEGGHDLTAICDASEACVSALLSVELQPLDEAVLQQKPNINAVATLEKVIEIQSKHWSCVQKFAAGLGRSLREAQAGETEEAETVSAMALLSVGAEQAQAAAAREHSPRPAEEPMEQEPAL
Histone deacetylase 1, sequence (Q13547 whole entry): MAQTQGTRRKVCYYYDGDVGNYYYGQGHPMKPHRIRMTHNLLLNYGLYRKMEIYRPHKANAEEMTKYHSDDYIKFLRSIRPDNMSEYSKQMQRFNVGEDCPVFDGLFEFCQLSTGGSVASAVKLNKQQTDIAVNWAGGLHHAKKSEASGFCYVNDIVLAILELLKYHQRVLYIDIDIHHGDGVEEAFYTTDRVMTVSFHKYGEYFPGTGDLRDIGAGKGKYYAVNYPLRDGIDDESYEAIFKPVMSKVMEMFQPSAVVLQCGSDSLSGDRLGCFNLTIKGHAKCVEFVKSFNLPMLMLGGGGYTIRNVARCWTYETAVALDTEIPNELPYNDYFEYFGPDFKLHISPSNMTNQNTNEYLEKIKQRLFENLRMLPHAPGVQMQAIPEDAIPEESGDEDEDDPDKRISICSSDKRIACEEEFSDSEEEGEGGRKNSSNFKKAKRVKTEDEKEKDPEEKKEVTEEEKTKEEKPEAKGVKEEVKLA
Histone deacetylase 9, sequence (Q9UKV0 whole entry): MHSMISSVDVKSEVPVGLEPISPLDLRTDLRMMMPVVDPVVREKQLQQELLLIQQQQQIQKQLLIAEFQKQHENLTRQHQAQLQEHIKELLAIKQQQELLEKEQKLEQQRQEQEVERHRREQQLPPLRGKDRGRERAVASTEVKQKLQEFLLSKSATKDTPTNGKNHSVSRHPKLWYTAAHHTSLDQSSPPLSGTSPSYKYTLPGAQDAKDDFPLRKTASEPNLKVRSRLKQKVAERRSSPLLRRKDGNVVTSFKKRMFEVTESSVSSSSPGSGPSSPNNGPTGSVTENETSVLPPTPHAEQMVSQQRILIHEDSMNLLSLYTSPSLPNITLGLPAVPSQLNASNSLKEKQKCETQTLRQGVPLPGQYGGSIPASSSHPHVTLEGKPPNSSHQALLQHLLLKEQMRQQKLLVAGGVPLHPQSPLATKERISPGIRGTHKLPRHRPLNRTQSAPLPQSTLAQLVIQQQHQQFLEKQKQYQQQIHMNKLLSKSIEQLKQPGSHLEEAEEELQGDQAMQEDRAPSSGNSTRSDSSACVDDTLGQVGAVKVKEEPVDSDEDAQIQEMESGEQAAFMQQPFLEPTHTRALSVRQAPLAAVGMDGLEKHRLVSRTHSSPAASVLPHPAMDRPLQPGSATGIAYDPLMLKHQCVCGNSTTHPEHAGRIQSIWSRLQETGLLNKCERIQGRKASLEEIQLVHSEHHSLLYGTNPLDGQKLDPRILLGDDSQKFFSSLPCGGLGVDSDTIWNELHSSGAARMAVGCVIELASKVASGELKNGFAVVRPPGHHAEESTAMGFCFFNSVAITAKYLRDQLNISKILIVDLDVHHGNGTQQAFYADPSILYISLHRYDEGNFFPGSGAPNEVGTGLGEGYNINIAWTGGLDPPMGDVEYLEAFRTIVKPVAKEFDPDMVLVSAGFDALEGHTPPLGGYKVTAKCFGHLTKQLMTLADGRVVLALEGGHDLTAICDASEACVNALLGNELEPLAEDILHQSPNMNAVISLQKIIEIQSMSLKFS

SMILES | IC50 [1] [nM] | IC50 [2] [nM] | IC50 [3] [µM] | other results
COc1cc2ccn(CCCCOc3ccccc3NC(=O)CCCCCCC(=O)NO)c2c(OC)c1OC | 111 | 2400 | 4.8 | –
COc1cc2ccn(CCCCOc3cccc(NC(=O)CCCCCCC(=O)NO)c3)c2c(OC)c1OC | 17.8 | 2100 | 2.4 | IC50 [4]: 29.3 nM; IC50 [5]: 1000 nM; IC50 [6]: 108 nM; IC50 [7]: 752 nM; IC50 [8]: > 10 µM; IC50 [9]: > 10 µM; IC50 [10]: > 10 µM; IC50 [11]: > 10 µM; IC50 [12]: 8.5 nM; Ratio IC50 [13]: 2 to 5
O=C(CCCCCCC(=O)Nc1cccc(OCCn2ccc3cc(Br)ccc32)c1)NO | 41.3 | – | – | –
COc1cc2ccn(CCCOc3cccc(NC(=O)CCCCCCC(=O)NO)c3)c2c(OC)c1OC | 22.5 | 2700 | 2.7 | Ratio IC50 [13]: 2 to 5
COc1cc2ccn(CCCOc3ccc(NC(=O)CCCCCCC(=O)NO)cc3)c2c(OC)c1OC | 139 | 6900 | 5.9 | –
COc1cc2ccn(CCCOc3ccccc3NC(=O)CCCCCCC(=O)NO)c2c(OC)c1OC | 111 | 3900 | 5 | –
COc1cc2ccn(CCOc3cccc(NC(=O)CCCCCCC(=O)NO)c3)c2c(OC)c1OC | 11.5 | 1300 | 2.4 | IC50 [4]: 11.1 nM; IC50 [5]: 111 nM; IC50 [6]: 72.5 nM; IC50 [7]: 421 nM; IC50 [8]: > 10 µM; IC50 [9]: > 10 µM; IC50 [10]: > 10 µM; IC50 [11]: > 10 µM; IC50 [12]: 9.6 nM; Ratio IC50 [14]: 2; Ratio IC50 [13]: 2 to 5
COc1ccc2c(ccn2CCOc2cccc(NC(=O)CCCCCCCCC(=O)NO)c2)c1 | 298 | – | – | –
COc1cc2ccn(CCOc3ccccc3NC(=O)CCCCCCC(=O)NO)c2c(OC)c1OC | 110 | 5600 | 5.9 | –
COc1ccc2ccn(CCOc3cccc(NC(=O)CCCCCCC(=O)NO)c3)c2c1 | 14.9 | 1800 | 4.2 | –
O=C(CCCCCCC(=O)Nc1cccc(OCCn2ccc3ccccc32)c1)NO | 23.1 | – | – | –
COc1ccc2c(ccn2CCOc2cccc(NC(=O)CCCCCCCC(=O)NO)c2)c1 | 40 | – | – | –
COc1cc2ccn(CCCCOc3ccc(NC(=O)CCCCCCC(=O)NO)cc3)c2c(OC)c1OC | 46.4 | 7700 | 9.7 | –
COc1cc2ccn(CCOc3ccc(NC(=O)CCCCCCC(=O)NO)cc3)c2c(OC)c1OC | 57.2 | 4400 | 4.9 | –
COc1cccc2ccn(CCOc3cccc(NC(=O)CCCCCCC(=O)NO)c3)c12 | 13.5 | 1400 | 1.9 | –
COc1ccc2c(ccn2CCOc2cccc(NC(=O)CCCCC(=O)NO)c2)c1 | 186 | – | – | –
